Test results taken from ChEMBL document CHEMBL3526126, “Amide hydrolysis of a novel chemical series of microsomal prostaglandin E synthase-1 inhibitors induces kidney toxicity in the rat” (Drug Metab Dispos, 2013).
Converted amounts (≈) assume the structure as drawn.

Experiments:
[1] = AUC (0 to 24 hrs) in Wistar Hannover rat at 1000 umol/kg, po qd measured on day 1; details: plasma
Rattus norvegicus [2] = test: Drug metabolism in Wistar Hannover rat assessed as formation of mono-oxidized metabolite +16 in plasma at 500 umol/kg, po qd administered for 7 days measured on day 7 by LC-MS analysis; format: ADME, organism-based; details: in vivo, 168 h
[3] = Drug metabolism in cryopreserved human hepatocytes assessed as amide hydrolysis at 1 to 10 uM by LC-MS analysis; format: ADME, cell-based, Hepatocyte
Outline: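 Hepatocytes at 1 × 10^6 cells/ml in William's medium incubated at 37°C with gentle shaking under 5% CO2. Substrate was at […]. Metabolites were analysed by LC-MS.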

Rattus norvegicus [4] = test: Toxicity in Wistar Hannover rat kidney assessed as increase in plasma urea level at 1000 umol/kg, po qd administered for 7 days measured on day 7; format: organism-based; details: in vivo, 168 h
Outline: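 Wistar Hannover rats, about 8 weeks old, were acclimatized about 2 weeks and randomized by body weight. Dosing was by oral gavage (10 ml/kg) once daily for 7 days, with vehicle controls. At the end of dosing, plasma (lithium heparin) was taken from the orbital plexus under isoflurane/oxygen anaesthesia, and urea and creatinine were measured.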

[5] = Cmax in male Wistar Hannover rat at 500 umol/kg, po qd administered for 7 days measured on day 7; details: in vivo
[6] = Cmax in female Wistar Hannover rat at 1000 umol/kg, po qd measured on day 1; details: in vivo
Rattus norvegicus [7] = test: Toxicity in Wistar Hannover rat kidney assessed as tubular degeneration /regeneration at 500 umol/kg, po qd administered for 7 days […]; format: organism-based; details: in vivo, 168 h
Outline: (§1)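 Wistar Hannover rats, about 8 weeks old, were gavaged once daily (10 ml/kg) for 7 days. One day after the last dose they were killed by carotid exsanguination under isoflurane/oxygen. Kidneys were fixed in buffered formalin, embedded in paraffin, sectioned, stained with hematoxylin and eosin, and examined by light microscopy.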

[8] = Drug metabolism in Sprague-Dawley rat hepatocytes assessed as formation of benzene-1,2-disulfonamide metabolite M1 at 1 to 10 uM by radio monitoring method; format: ADME, cell-based, Hepatocyte
Outline: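 Hepatocytes at 1 × 10^6 cells/ml in William's medium were incubated at 37°C with gentle shaking under 5% CO2, with substrate at […]. Separation was on an Atlantis T3 column (100 × 4.6 mm) at 1 ml/min, split 1:20 to the ion source and a flow scintillation monitor. Scintillation cocktail was added at 4 ml/min through a 0.5 ml flow cell.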

Rattus norvegicus [9] = test: Toxicity in Wistar Hannover rat kidney assessed as pale organ discoloration at 1000 umol/kg, po qd administered for 7 days measured on day 7 by necroscopic analysis; format: organism-based; details: in vivo, 168 h
[10] = AUC (0 to 24 hrs) in male Wistar Hannover rat at 500 umol/kg, po qd administered for 7 days measured on day 7; details: plasma
[11] = Solubility in rat urine at pH 7 after 5 hrs; format: physicochemical
Outline: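 Samples in rat urine at pH 7.0 were incubated at 37°C for 5 hours. They were analysed by HPLC on a C18 column with photodiode array and single mass detection.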

[12] = AUC (0 to 24 hrs) in male Wistar Hannover rat at 1000 umol/kg, po qd measured on day 1; details: plasma
Rattus norvegicus [13] = test: Toxicity in Wistar Hannover rat kidney assessed as presence of dilated tubules with cellular remnants within lumen at 1000 umol/kg, po qd administered for 7 days measured on day 7 by necroscopic analysis; format: organism-based; details: in vivo, 168 h
[14] = Cmax in male Wistar Hannover rat at 500 umol/kg, po qd measured on day 1; details: in vivo
Rattus norvegicus [15] = test: Toxicity in Wistar Hannover rat kidney assessed as free crystals in renal pelvis at 1000 umol/kg, po qd administered for 7 days measured after day 8 by hematoxylin/eosin staining-based light microscopic analysis; format: organism-based; details: in vivo, 168 h
Outline: as §1

NS(=O)(=O)c1ccccc1S(=O)(=O)NC(=O)c1ccc(C#Cc2ccccc2)cc1
AUC(0-t) at 24 h [1]: 1370 µM·h
Drug metabolism (Rattus norvegicus [2]): metabolite_detected
Drug metabolism [3]: metabolite_not_detected
Activity (Rattus norvegicus [4]): Toxic
Cmax [5]: 68 µM
Cmax [6]: 75 µM
Activity (Rattus norvegicus [7]): Toxic
Drug metabolism [8]: metabolite_not_detected
Activity (Rattus norvegicus [9]): Toxic
AUC at 24 h [10]: 480 µM·h
solubility at 5 h [11]: 45 µM (≈ 19.8 µg/mL)
AUC(0-t) at 24 h [12]: 610 µM·h
Activity (Rattus norvegicus [13]): Toxic
Cmax [14]: 73 µM
Activity (Rattus norvegicus [15]): Toxic
